Activity calls are given as the source filed them. The rule behind the calls is not given here.

The subject of data set [1] is Escovopsis. Briefly: Antifungal activity against Escovopsis ICBG711 at 100 ug measured after 21 days by ISP-2 agar based assay. Format: functional. Particulars: dose 100.0 µg, time 21.0 day. The method, boiled down:
(§1)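 Agar plug challenge on ISP-2: the producing bacterium was grown alone at plate centre for 7 days, then each fungal strain was point-inoculated 3 cm from centre. 100 µg of compound or miconazole was applied directly at plate centre. Plates were monitored for 21 days at 28 °C, with two replicates per sample–fungus pair.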

The test system of data set [2] is Escovopsis. Briefly: Antifungal activity against Escovopsis ICBG740 at 100 ug measured after 21 days by ISP-2 agar based assay. Format: functional. The settings on record: dose 100.0 µg, time 21.0 day. In outline:
as §1

For data set [3], the system named is Escovopsis. Nature of the data set: Antifungal activity against Escovopsis ICBG741 at 100 ug measured after 21 days by ISP-2 agar based assay. The settings on record: dose 100.0 µg, time 21.0 day. It is filed as functional. The method, boiled down: as §1
In data set [4] the test system is Escovopsis. Nature of the data set: Antifungal activity against Escovopsis ICBG1251 at 100 ug measured after 21 days by ISP-2 agar based assay. Format: functional. Particulars: dose 100.0 µg, time 21.0 day. In outline:
as §1

The subject of another data set is Bacillus subtilis. Briefly: Antibacterial activity against Bacillus subtilis NRS 231 by agar-based assay. It is filed as functional, organism-based.
The subject of a further data set is Escherichia coli. Nature of the data set: Antibacterial activity against Escherichia coli ATCC 25922 by agar-based assay. Format: functional, organism-based.
A further data set relates to Staphylococcus aureus. Nature of the data set: Antibacterial activity against methicillin-sensitive Staphylococcus aureus Wichita by agar-based assay. Format: functional, organism-based.
The test system of a further data set is Pseudomonas aeruginosa. Nature of the data set: Antibacterial activity against Pseudomonas aeruginosa Boston 41501 by agar-based assay. Format: functional, organism-based.
The test system of data set [5] is Leishmania donovani. Briefly: Antileishmanial activity against Leishmania donovani MHOM/ET/67/HU3 axenic promastigotes assessed as parasite growth inhibition after 72 hrs by resorufin dye based fluorometric analysis. Format: functional, organism-based. Particulars: MHOM/ET/67/HU3, 72 h. In outline:
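Axenic promastigotes, 1×10^5 per well in log phase, in M199 pH 7.4 with 10% heat-inactivated FCS at 28 °C. Ten 2-fold dilutions from 0.125 to 64 µM (10 mM DMSO stocks) were incubated for 72 h; miltefosine was the reference. Alamar Blue was added for 3 h, read at ex 536/em 588 nm, normalized to untreated wells, and IC50 obtained by variable-slope fit.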

The test system of data set [6] is Leishmania donovani. Briefly: Antileishmanial activity against Leishmania donovani MHOM/ET/67/HU3 amastigotes infected in human THP1 cells assessed as parasite growth inhibition after 120 hrs by giemsa staining based inverted microscopic analysis. It is filed as functional, organism-based. Particulars: MHOM/ET/67/HU3, THP-1, 120 h. In outline: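 THP-1 cells (2×10^4/well, RPMI-1640) were differentiated with PMA 20 ng/mL for 72 h at 37 °C, 5% CO2. They were infected with late-stage promastigotes (2×10^5/well) for 24 h, washed, then exposed to serial dilutions for 120 h with a miltefosine control. Cells were methanol-fixed and Giemsa-stained, and amastigotes per macrophage counted microscopically relative to untreated wells. IC50 was from a variable-slope fit.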

Data set [7] in a line: Cytotoxicity against human THP1 cells assessed as growth inhibition after 120 hrs by Alamar blue dye based fluorometric analysis. It is filed as cell-based. The settings on record: THP-1 cells. In outline:
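PMA-differentiated THP-1 cells (2×10^4/well, PMA 20 ng/mL, 72 h, 37 °C, 5% CO2) were exposed to serial dilutions for 120 h with a doxorubicin control. Alamar Blue was added for 3 h, read at ex 536/em 588 nm, and inhibition taken relative to untreated wells. IC50 was from a variable-slope fit; mean ± SD of 3 biological replicates.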
In general terms: Resazurin is reduced to fluorescent resorufin, in cell work by metabolically active cells.

Data set [8] can be described thus: Selectivity index, ratio of CC50 for human THP1 cells to IC50 for antileishmanial activity against Leishmania donovani MHOM/ET/67/HU3 amastigotes infected in human THP1 cells after 120 hrs. It is filed as toxicity, cell-based. The settings on record: read-out: Ratio CC50/IC50. The method, boiled down:
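Index computed as CC50 in PMA-differentiated THP-1 cells (120 h Alamar Blue read-out) divided by IC50 against intracellular amastigotes in THP-1 (120 h exposure, Giemsa count).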

For a further data set, the system named is Trichoderma. Briefly: Antifungal activity against Trichoderma ICBG1100 at 100 ug measured after 21 days by ISP-2 agar based assay. It is filed as functional, organism-based. The settings on record: dose 100.0 µg, time 21.0 day. The method, boiled down:
as §1

A further data set has as its system Cunninghamella. Nature of the data set: Antifungal activity against Cunninghamella ICBG752 at 100 ug measured after 21 days by ISP-2 agar based assay. It is filed as functional, organism-based. Particulars: dose 100.0 µg, time 21.0 day. The method, boiled down:
as §1

As usually defined, the IC50 is the concentration at which inhibition is half-maximal. What is called CC50 is the concentration at which the toxic effect on the cells reaches its halfway point. On to `CC[C@H](O[C@H]1C[C@@](C)(O)[C@H](O[C@H]2CC[C@H](OC(=O)[C@H](C)[C@H](O)c3ccc4c(c3)C(=O)C=C(C)C4=O)[C@@H](C)O2)[C@H](C)O1)[C@H](C)[C@H](O)[C@@H](C)[C@H](O)[C@H](C)[C@H]1OC(=O)/C=C/[C@H](C)[C@H](O)C[C@H](O)CCC[C@@H](O)CC[C@@H](C)[C@H](O)C(=O)[C@]2(O)O[C@H](C[C@@H](O)C[C@H](O)C[C@H](O)CCC[C@H](O)[C@@H]3O[C@H]3[C@@H]1C)C[C@H](O)[C@H]2O`, for which the outcome in the data set on Escovopsis [1], with Escovopsis [2], with Escovopsis [3] and in the data set on Escovopsis [4] was Active. The result in the data set with Bacillus subtilis, with Escherichia coli, in the data set with Staphylococcus aureus, with Pseudomonas aeruginosa, in the data set with Trichoderma and in the data set with Cunninghamella was inactive. The concentration for half-maximal inhibition (IC50) is 0.046 µM in the data set with Leishmania donovani [5] and 0.073 µM in the data set with Leishmania donovani [6]. In addition, the cytotoxic concentration (CC50) at 120 h in [7] stood at 6.07 µM. In addition, the selectivity ratio at 120 h in data set [8] is 83.2.

`COc1cccc2c1C(=O)c1c(O)c3c(c(O)c1C2=O)C[C@@](O)(C(=O)CO)C[C@@H]3O[C@H]1C[C@H](N)[C@H](O)[C@H](C)O1` [DOXORUBICIN]: the CC50 at 120 h in [7] is 0.58 µM.

Consider `CC[C@H](O[C@H]1C[C@@](C)(O)[C@H](O[C@H]2CC[C@H](OC(=O)[C@H](C)[C@H](O)c3ccc4c(c3)C(=O)C=C(C)C4=O)[C@@H](C)O2)[C@H](C)O1)[C@H](C)[C@H](O)[C@@H](C)[C@H](O)[C@H](C)[C@H]1OC(=O)/C=C/[C@H](C)[C@H](O)C[C@H](O)CCC[C@@H](O)CC[C@@H](C)[C@H](O)C(=O)[C@@]2(O)C[C@@H](O)C[C@@H](C[C@@H](O)C[C@H](O)C[C@H](O)CCC[C@H](O)/C=C/[C@@H]1C)O2`, for which the result in the data set on Escovopsis [1], in the data set on Escovopsis [2], in the data set on Escovopsis [3] and in the data set with Escovopsis [4] was Active. The outcome in the data set on Bacillus subtilis, with Escherichia coli, in the data set on Staphylococcus aureus, in the data set with Pseudomonas aeruginosa, in the data set with Trichoderma and with Cunninghamella was inactive. The 50% inhibitory concentration (IC50) is 0.118 µM with Leishmania donovani [5] and 2.32 µM in the data set with Leishmania donovani [6]. In data set [7], the CC50 at 120 h amounted to 11.5 µM. In addition, in data set [8], the selectivity ratio at 120 h is 4.94.

In the case of `CCCCCCCCCCCCCCCCOP(=O)([O-])OCC[N+](C)(C)C` [MILTEFOSINE], the figures for the IC50 with Leishmania donovani [5] and in the data set with Leishmania donovani [6] were 4.98 µM and 5.33 µM, respectively. Besides, the 50% cytotoxic concentration (CC50) at 120 h in [7] turned out to be 60.7 µM. In addition, the selectivity ratio at 120 h in data set [8] turned out to be 11.4.

For `CC[C@H](O[C@H]1C[C@@](C)(O)[C@H](O[C@H]2CC[C@H](OC(=O)[C@H](C)[C@H](O)c3ccc4c(c3)C(=O)C=C(C)C4=O)[C@@H](C)O2)[C@H](C)O1)[C@H](C)[C@H](O)[C@@H](C)[C@H](O)[C@H](C)[C@H]1OC(=O)/C=C/[C@H](C)[C@H](O)C[C@H](O)CCC[C@@H](O)CC[C@@H](C)[C@H](O)C(=O)[C@@]2(O)C[C@@H](O)C[C@@H](C[C@@H](O)C[C@H](O)C[C@H](O)CCC[C@H](O)[C@@H]3O[C@H]3[C@@H]1C)O2`, the result in the data set with Escovopsis [1], with Escovopsis [2], in the data set with Escovopsis [3] and in the data set with Escovopsis [4] was Active. The outcome in the data set on Bacillus subtilis, in the data set with Escherichia coli, in the data set on Staphylococcus aureus, in the data set with Pseudomonas aeruginosa, with Trichoderma and in the data set with Cunninghamella was inactive. The concentration for half-maximal inhibition (IC50) in the data set with Leishmania donovani [5] stood at 0.034 µM; in the data set on Leishmania donovani [6], 0.091 µM. Moreover, the CC50 at 120 h in data set [7] is 6.4 µM. Further, the selectivity ratio at 120 h in data set [8] turned out to be 70.3.

The values above are taken from ChEMBL document CHEMBL4715906, “Antileishmanial macrolides from ant-associated Streptomyces sp. ISID311” (Bioorg Med Chem, 2021).
